In ChEMBL document CHEMBL1212751, “Pharmacokinetics of artemether-lumefantrine and artesunate-amodiaquine in children in Kampala, Uganda” (Antimicrob Agents Chemother, 2010):
One block for each compound: values may come before it.

How the values were obtained:
Homo sapiens [1] = test: AUC (0-infinity) in Ugandan children patient with uncomplicated malaria assessed as desethylamodiaquine level at 10 mg/kg, perorally qd on first 2 days and then 5 mg/kg, perorally on third day co-administered with artesunate at 4 mg/kg, perorally bid for 3 days; assay type: ADME, organism-based, Plasma; design: dose 10 mg/kg, time infinity, route oral; details: in vivo, po
Method in brief: (§1)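 Oral AQ-AS was given for 3 days with food and fat to Ugandan children aged 5–13 y (n = 21). Venous blood was drawn pre-last dose and at 2, 4, 8, 24 and 120 h after it. For AQ-DEAQ, plasma was cold-centrifuged at 3,000 × g for 15 min and stored at −80°C. AUC0-∞ used trapezoids plus Clast/λz, with λz usually from the last three points.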

Homo sapiens [2] = test: Cmax in Ugandan children patient with uncomplicated malaria assessed as desethylamodiaquine level at 10 mg/kg, perorally qd on first 2 days and then 5 mg/kg, perorally on third day co-administered with artesunate at 4 mg/kg, perorally bid for 3 days; assay type: ADME, organism-based; design: dose 10 mg/kg, route oral; details: in vivo, po; method in brief: as §1
Homo sapiens [3] = test: AUC (0-infinity) in healthy human adult assessed as desethylamodiaquine level at 600 mg administered as single dose; assay type: ADME, organism-based, Plasma; design: dose 600 mg, time infinity; details: in vivo
[4] = AUC (0-8 hrs) in Ugandan children patient with uncomplicated malaria at 10 mg/kg, perorally qd on first 2 days and then 5 mg/kg, perorally on third day co-administered with artesunate at 4 mg/kg, perorally bid for 3 days; assay type: ADME, organism-based; design: dose 10 mg/kg, time < 8 hr, route oral; details: human, plasma, po
Homo sapiens [5] = test: AUC (0-120 hrs) in Ugandan children patient with uncomplicated malaria assessed as desethylamodiaquine level at 10 mg/kg, perorally qd on first 2 days and then 5 mg/kg, perorally on third day co-administered with artesunate at 4 mg/kg, perorally bid for 3 days; assay type: ADME, organism-based, Plasma; design: dose 10 mg/kg, time < 120 hr, route oral; details: in vivo, po
Homo sapiens [6] = test: Plasma concentration in Nigerian human adult malaria patient assessed as desethylamodiaquine level at 25 mg/kg measured on seventh day post dose; details: in vivo
[7] = Cmax in Ugandan children patient with uncomplicated malaria at 10 mg/kg, perorally qd on first 2 days and then 5 mg/kg, perorally on third day co-administered with artesunate at 4 mg/kg, perorally bid for 3 days; assay type: ADME, organism-based; design: dose 10 mg/kg, route oral; details: human, in vivo, po; method in brief: as §1
Homo sapiens [8] = test: Half life in Ugandan children patient with uncomplicated malaria assessed as desethylamodiaquine level at 10 mg/kg, perorally qd on first 2 days and then 5 mg/kg, perorally on third day co-administered with artesunate at 4 mg/kg, perorallybid for 3 days; assay type: ADME, organism-based; details: in vivo, po; method in brief: as §1
Homo sapiens [9] = test: Plasma concentration in Gabonian malarial children aged 6 months to 10 years assessed as desethylamodiaquine level at 30 mg/kg measured on third day post dose; details: in vivo
[10] = AUC (0-infinity) in healthy human adult at 600 mg administered as single dose; assay type: ADME, organism-based; design: dose 600 mg, time infinity; details: plasma
[11] = Half life in Ugandan children patient with uncomplicated malaria at 10 mg/kg, perorally qd on first 2 days and then 5 mg/kg, perorally on third day co-administered with artesunate at 4 mg/kg, perorally bid for 3 days; assay type: ADME, organism-based; details: human, in vivo, po; method in brief: as §1
[12] = AUC (0-infinity) in Ugandan children patient with uncomplicated malaria at 10 mg/kg, perorally qd on first 2 days and then 5 mg/kg, perorally on third day co-administered with artesunate at 4 mg/kg, perorally bid for 3 days; assay type: ADME, organism-based; design: dose 10 mg/kg, time infinity, route oral; details: human, plasma, po; method in brief: as §1
Homo sapiens [13] = test: Cmax in Ugandan children patient with uncomplicated malaria assessed as dihydroartemisin administered twice daily for 3 days as 20/120 mg tablets containing artemether-lumefantrine combination; assay type: ADME, organism-based; design: dose 120 mg; details: in vivo, po, 72 h
Method in brief: (§2)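 Children (5–13 y, n = 20) took AL twice daily for 3 days by weight band (20–24 kg, 2 tablets; 25–34 kg, 3; >34 kg, 4), each dose with 250 ml milk (3.3 g fat). Plasma was sampled 0–120 h after the morning last dose. AR and DHA were measured by LC-MS/MS; LR by HPLC-UV (LLOQ 25 ng/ml). Values below LLOQ were treated as missing.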

[14] = Half life in Ugandan children patient with uncomplicated malaria administered twice daily for 3 days as 20/120 mg tablets containing artemether-lumefantrine combination; assay type: ADME, organism-based; details: human, in vivo, po; method in brief: as §2
Homo sapiens [15] = test: Half life in Ugandan children patient with uncomplicated malaria assessed as dihydroartemisin administered twice daily for 3 days as 20/120 mg tablets containing artemether-lumefantrine combination; assay type: ADME, organism-based; details: in vivo, po, 72 h; method in brief: as §2
Homo sapiens [16] = test: AUC (0-infinity) in Ugandan children patient with uncomplicated malaria assessed as dihydroartemisin administered twice daily for 3 days as 20/120 mg tablets containing artemether-lumefantrine combination; assay type: ADME, organism-based, Plasma; design: dose 120 mg, time infinity; details: in vivo, po, 72 h; method in brief: as §2
[17] = Cmax in Ugandan children patient with uncomplicated malaria administered twice daily for 3 days as 20/120 mg tablets containing artemether-lumefantrine combination; assay type: ADME, organism-based; design: dose 120 mg; details: human, in vivo, oral; method in brief: as §2
[18] = AUC (0-infinity) in Ugandan children patient with uncomplicated malaria administered twice daily for 3 days as 20/120 mg tablets containing artemether-lumefantrine combination; assay type: ADME, organism-based; design: dose 120 mg, time infinity; details: human, plasma, po; method in brief: as §2
[19] = AUC (0-infinity) in Ugandan children patient with uncomplicated malaria at 4 mg/kg, perorally […] for 3 days co-administered with amodiaquine at 10 mg/kg, perorally qd on first 2 days and then 5 mg/kg, perorally on third day; assay type: ADME, organism-based; design: dose 4 mg/kg, route oral, time infinity; details: human, plasma, po
Method in brief: (§3)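 Ugandan children aged 5–13 y with uncomplicated malaria (n = 21) were dosed once daily for 3 days, with food and fat. Venous plasma was sampled before the last dose and 2, 4, 8, 24 and 120 h after it, cold-centrifuged and stored at −80°C. AS and DHA were measured by solid-phase extraction LC-MS/MS (positive ion mode). AUC0-∞ used the linear up-log down trapezoidal rule; Cmax was observed.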

Homo sapiens [20] = test: Cmax in Ugandan children patient with uncomplicated malaria assessed as dihydroartemisinin level at 4 mg/kg, perorally […] for 3 days co-administered with amodiaquine at 10 mg/kg, perorally qd on first 2 days and then 5 mg/kg, perorally on third day; assay type: ADME, organism-based; design: dose 4 mg/kg, route oral; details: in vivo, po; method in brief: as §3
Homo sapiens [21] = test: Half life in Ugandan children patient with uncomplicated malaria assessed as dihydroartemisinin level at 4 mg/kg, perorally bid for 3 days co-administered with amodiaquine at 10 mg/kg, perorally qd on first 2 days and then 5 mg/kg, perorally on third day; assay type: ADME, organism-based; details: in vivo, po
Method in brief: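 Ugandan children aged 5–13 y (n = 21) were dosed with food and fat. Venous blood (3 ml) was drawn before the last dose and at 2, 4, 8, 24 and 120 h after it. Samples were iced, cold-centrifuged within 30 min, and the plasma was stored at −80°C. DHA was assayed by SPE LC-MS/MS in positive ion mode. λz came from terminal regression, usually the last three points. Values are geometric means (90% CIs).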

[22] = Cmax in Ugandan children patient with uncomplicated malaria at 4 mg/kg, perorally […] for 3 days co-administered with amodiaquine at 10 mg/kg, perorally qd on first 2 days and then 5 mg/kg, perorally on third day; assay type: ADME, organism-based; design: dose 4 mg/kg, route oral; details: human, in vivo, po; method in brief: as §3
Homo sapiens [23] = test: AUC (0-infinity) in Ugandan children patient with uncomplicated malaria assessed as dihydroartemisinin level at 4 mg/kg, perorally […] co-administered with amodiaquine at 10 mg/kg, perorally qd on first 2 days and then 5 mg/kg, perorally on third day; assay type: ADME, organism-based, Plasma; design: dose 4 mg/kg, time infinity, route oral; details: in vivo, po; method in brief: as §3

AUC (Homo sapiens [1]): 14770 ng·h/mL
Cmax (Homo sapiens [2]): 235 ng/mL
AUC (Homo sapiens [3]): 8437 ng·h/mL
AUC at 8 h [4]: 28.9 ng·h/mL
AUC (Homo sapiens [5]): 11242 ng·h/mL
Concentration (Homo sapiens [6]): 62 ng/mL
Cmax [7]: 5.2 ng/mL
t1/2 (Homo sapiens [8]): 60 h
Concentration (Homo sapiens [9]): 149 ng/mL
AUC(0-inf) [10]: 154 ng·h/mL
half-life [11]: 3.3 h
AUC(0-inf) [12]: 39.3 ng·h/mL
SMILES: CCN(CC)Cc1cc(Nc2ccnc3cc(Cl)ccc23)ccc1O.Cl

Cmax (Homo sapiens [13]): 119 ng/mL
half-life [14]: 3.9 h
t1/2 (Homo sapiens [15]): 1.9 h
AUC (Homo sapiens [16]): 382 ng·h/mL
Cmax [17]: 34 ng/mL
AUC(0-inf) [18]: 168 ng·h/mL
SMILES: CO[C@H]1O[C@@H]2O[C@@]3(C)CC[C@H]4[C@H](C)CC[C@@H]([C@H]1C)[C@@]24OO3 [ARTEMETHER]

AUC(0-inf) [19]: 113 ng·h/mL
Cmax (Homo sapiens [20]): 473 ng/mL
t1/2 (Homo sapiens [21]): 1.3 h
Cmax [22]: 51.3 ng/mL
AUC (Homo sapiens [23]): 1404 ng·h/mL
SMILES: C[C@H]1[C@H](OC(=O)CCC(=O)O)O[C@@H]2O[C@@]3(C)CC[C@H]4[C@H](C)CC[C@@H]1[C@@]24OO3 [ARTESUNATE]

half-life [14]: 32.7 h
Cmax [17]: 6760 ng/mL
AUC(0-inf) [18]: 210000 ng·h/mL
SMILES: CCCCN(CCCC)CC(O)c1cc(Cl)cc2c1-c1ccc(Cl)cc1/C2=C/c1ccc(Cl)cc1 (stereo unspecified) [LUMEFANTRINE]
